Data: ChEMBL document CHEMBL3774374, “The Effect of Small Molecules on Sterol Homeostasis: Measuring 7-Dehydrocholesterol in Dhcr7-Deficient Neuro2a Cells and Human Fibroblasts” (J Med Chem, 2016)
Activity calls are given as the source filed them.

Legend:
[1] = target: T1, Delta(24)-sterol reductase (Mus musculus) (UniProt Q8VCH6); assay: Inhibition of DR24 in Dhcr7-deficient mouse Neuro2a cells assessed as decrease in 7-DHC levels at 1 uM by LC-MS/GC-MS analysis; assay type: cell-based
T1 sequence (whole entry): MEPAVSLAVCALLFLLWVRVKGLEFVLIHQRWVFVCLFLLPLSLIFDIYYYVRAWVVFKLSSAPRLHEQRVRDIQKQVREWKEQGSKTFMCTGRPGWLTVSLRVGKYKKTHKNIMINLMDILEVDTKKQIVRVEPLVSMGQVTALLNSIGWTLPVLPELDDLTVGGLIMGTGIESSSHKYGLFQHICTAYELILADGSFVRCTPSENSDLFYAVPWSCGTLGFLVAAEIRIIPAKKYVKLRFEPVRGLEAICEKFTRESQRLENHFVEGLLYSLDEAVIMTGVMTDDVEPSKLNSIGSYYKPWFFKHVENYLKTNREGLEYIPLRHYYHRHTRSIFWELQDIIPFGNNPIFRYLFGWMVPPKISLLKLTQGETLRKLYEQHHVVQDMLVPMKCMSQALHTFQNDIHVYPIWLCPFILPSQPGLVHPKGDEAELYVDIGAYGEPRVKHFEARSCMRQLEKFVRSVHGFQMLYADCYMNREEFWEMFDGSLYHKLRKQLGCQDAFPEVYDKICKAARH
Summary of the method: (§1)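 Dhcr7-deficient Neuro2a cells (13000/well, 0.5% FBS medium) on predeposited compound, 24 h at 37 °C. Hoechst-stained and imaged to count cells. Lysed in methanol containing isotope-labelled sterol standards, derivatized with PTAD 20 min at RT, then isocratic C18 UPLC-MS/SRM. Remaining extract silylated with BSTFA for GC-MS, quantified against d7-cholesterol. Follow-up runs in triplicate.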

[2] = target: T2, 3-beta-hydroxysteroid-Delta(8),Delta(7)-isomerase (Mus musculus) (UniProt P70245); assay: Inhibition of delta 8-7 isomerase in Dhcr7-deficient mouse Neuro2a cells assessed as decrease in 7-DHC levels at 1 uM by LC-MS/GC-MS analysis; assay type: cell-based; summary of the method: as §1
T2 sequence (whole entry): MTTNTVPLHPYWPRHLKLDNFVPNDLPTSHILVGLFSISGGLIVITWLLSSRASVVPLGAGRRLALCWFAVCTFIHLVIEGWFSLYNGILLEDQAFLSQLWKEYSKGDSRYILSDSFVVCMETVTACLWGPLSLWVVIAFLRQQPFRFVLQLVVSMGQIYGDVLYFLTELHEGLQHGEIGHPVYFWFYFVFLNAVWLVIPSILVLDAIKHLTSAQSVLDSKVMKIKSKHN

[3] = target: T2, 3-beta-hydroxysteroid-Delta(8),Delta(7)-isomerase (Mus musculus); assay: Inhibition of delta 8-7 isomerase in Dhcr7-deficient mouse Neuro2a cells assessed as decrease in 7-DHC levels at 200 nM after 24 hrs by LC-MS analysis; assay type: cell-based
Summary of the method: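 384-well screen: Dhcr7-deficient Neuro2a cells (13000/well) dispensed in 0.5% FBS medium onto predeposited compound (five wells each at 20 and 200 nM) and incubated 24 h at 37 °C. Nuclei Hoechst-stained and counted by automated imaging. Cells lysed in MeOH with deuterated and 13C standards, then derivatised with PTAD for 20 min at RT. 7-DHC measured by isocratic UPLC-MS (SRM) and expressed as pg per cell; DMSO wells served as controls.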

[4] = Cytotoxicity against human SLOS fibroblasts at 5 uM after 5 days by Cell Titer assay; assay type: cell-based; settings: fibroblast, 120 h
[5] = target: T2, 3-beta-hydroxysteroid-Delta(8),Delta(7)-isomerase (Mus musculus); assay: Inhibition of delta 8-7 isomerase in mouse Neuro2a cells assessed as decrease in 7-DHC levels at 1 uM by LC-MS/GC-MS analysis; assay type: cell-based
Summary of the method: (§2)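 Control Neuro2a cells (10000/well, 0.5% FBS) on compound, 24 h. Hoechst cell count, then methanol lysis with labelled standards (d7-7-DHC, 13C3-desmosterol, 13C3-lanosterol), PTAD derivatization 20 min at RT, UPLC-MS SRM. GC-MS of silylated extract for further sterols.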

Fibroblast = assay: Decrease in cholesterol levels in human SLOS fibroblasts at 10 nM after 5 days by LC-MS/GC-MS analysis; assay type: functional, cell-based
Summary of the method: (§3)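 SLOS patient skin fibroblasts (passage 8–20) grown in 96-well plates in delipidated serum with compound for 5 days; three different SLOS lines. Sterols quantified by PTAD-derivatized UPLC-MS plus GC-MS; 7-DHC expressed as percentage of untreated cells.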

[6] = target: 3-beta-hydroxysteroid-Delta(8),Delta(7)-isomerase (Homo sapiens) (UniProt Q15125); assay: Inhibition of delta 8-7 isomerase in human SLOS fibroblasts assessed as decrease in 7-DHC levels at 10 nM after 5 days by LC-MS/GC-MS analysis; summary of the method: as §3
[7] = target: T1, Delta(24)-sterol reductase (Mus musculus); assay: Inhibition of DR24 in Dhcr7-deficient mouse Neuro2a cells assessed as decrease in 7-DHC levels at 200 nM after 24 hrs by LC-MS analysis; assay type: cell-based
Summary of the method: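 384-well screen: Dhcr7-deficient Neuro2a cells (13000/well, 0.5% FBS) with compound at 20 or 200 nM (five wells each), 24 h at 37 °C. Cells counted after Hoechst imaging, then methanol lysis with d7-7-DHC standard, PTAD derivatization 20 min at RT, UPLC-MS SRM (7-DHC 560→365). Read-out is pg 7-DHC per cell.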

[8] = target: T3, Delta(24)-sterol reductase (Homo sapiens) (UniProt Q15392); assay: Inhibition of DR24 in human SLOS fibroblasts assessed as decrease in 7-DHC levels at 10 nM after 5 days by LC-MS/GC-MS analysis; summary of the method: as §3
T3 sequence (whole entry): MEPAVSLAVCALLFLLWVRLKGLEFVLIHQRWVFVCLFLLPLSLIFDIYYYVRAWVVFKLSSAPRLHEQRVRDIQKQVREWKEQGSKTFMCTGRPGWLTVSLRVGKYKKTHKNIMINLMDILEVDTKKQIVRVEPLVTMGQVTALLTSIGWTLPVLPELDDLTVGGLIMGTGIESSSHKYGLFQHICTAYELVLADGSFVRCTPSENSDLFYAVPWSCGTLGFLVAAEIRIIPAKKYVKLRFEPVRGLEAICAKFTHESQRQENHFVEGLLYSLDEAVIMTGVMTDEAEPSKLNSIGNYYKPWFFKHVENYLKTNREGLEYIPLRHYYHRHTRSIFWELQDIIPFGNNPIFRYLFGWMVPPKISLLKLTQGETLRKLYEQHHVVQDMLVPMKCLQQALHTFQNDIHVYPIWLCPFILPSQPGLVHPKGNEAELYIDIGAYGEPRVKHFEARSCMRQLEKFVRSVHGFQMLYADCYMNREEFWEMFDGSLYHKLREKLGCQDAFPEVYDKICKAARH

[9] = target: T1, Delta(24)-sterol reductase (Mus musculus); assay: Inhibition of DR24 in mouse Neuro2a cells assessed as decrease in 7-DHC levels at 1 uM by LC-MS/GC-MS analysis; assay type: cell-based; summary of the method: as §2
[10] = target: T4, Lanosterol 14-alpha demethylase (Mus musculus, UniProt Q8K0C4); assay: Inhibition of 14 alpha demethylase in Dhcr7-deficient mouse Neuro2a cells assessed as decrease in desmosterol levels at 1 uM by LC-MS/GC-MS analysis; assay type: cell-based; summary of the method: as §1
T4 sequence (Q8K0C4 whole entry): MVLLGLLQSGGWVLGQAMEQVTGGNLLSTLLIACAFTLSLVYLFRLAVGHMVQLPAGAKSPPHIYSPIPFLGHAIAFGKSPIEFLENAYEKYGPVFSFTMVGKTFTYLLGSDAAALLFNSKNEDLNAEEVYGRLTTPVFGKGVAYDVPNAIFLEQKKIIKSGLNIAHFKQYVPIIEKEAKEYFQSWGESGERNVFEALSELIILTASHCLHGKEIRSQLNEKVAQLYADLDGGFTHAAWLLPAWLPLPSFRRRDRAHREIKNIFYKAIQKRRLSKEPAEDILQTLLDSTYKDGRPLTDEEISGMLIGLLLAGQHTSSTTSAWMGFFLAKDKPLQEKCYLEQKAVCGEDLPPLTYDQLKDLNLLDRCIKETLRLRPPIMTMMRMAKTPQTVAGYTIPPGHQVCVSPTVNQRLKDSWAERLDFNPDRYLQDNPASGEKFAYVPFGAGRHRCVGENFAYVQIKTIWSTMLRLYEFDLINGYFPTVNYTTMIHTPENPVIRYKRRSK

[11] = target: T4, Lanosterol 14-alpha demethylase; assay: Inhibition of 14 alpha demethylase in Dhcr7-deficient mouse Neuro2a cells assessed as increase in lanosterol levels at 1 uM by LC-MS/GC-MS analysis; assay type: cell-based; summary of the method: as §1
[12] = Antiproliferative activity against Dhcr7-deficient mouse Neuro2a cells at 500 nM; assay type: cell-based; settings: n2a, 0.5 µM
Summary of the method: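 Dhcr7-deficient Neuro2a cells treated with compound; proliferation followed by Hoechst nuclear staining and automated microscope imaging with cell counts per well.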

[13] = target: T4, Lanosterol 14-alpha demethylase; assay: Inhibition of 14 alpha demethylase in Dhcr7-deficient mouse Neuro2a cells assessed as decrease in 7-DHC levels at 1 uM by LC-MS/GC-MS analysis; assay type: cell-based; summary of the method: as §1
[14] = target: T4, Lanosterol 14-alpha demethylase; assay: Inhibition of 14 alpha demethylase in Dhcr7-deficient mouse Neuro2a cells assessed as increase in cholesterol levels at 1 uM by LC-MS/GC-MS analysis; assay type: cell-based; summary of the method: as §1
[15] = target: T1, Delta(24)-sterol reductase (Mus musculus); assay: Inhibition of DR24 in Dhcr7-deficient mouse Neuro2a cells assessed as increase in lanosterol levels at 100 nM by LC-MS/GC-MS analysis; assay type: cell-based
Summary of the method: (§4)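 Follow-up (verification) assay in 96-well plates, run as the 384-well screen, in triplicate, at varying compound concentrations. Cells counted by Hoechst imaging, washed with PBS, then lysed in MeOH with BHT/TPP and isotope standards (d7-Chol, d7-7-DHC, 13C3-Des, 13C3-Lan). Sterols derivatised with PTAD for 20 min at RT and quantified by C18 UPLC-MS (SRM). Remaining sample silylated with BSTFA and run on GC-MS, quantified against d7-Chol.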

[16] = target: T1, Delta(24)-sterol reductase (Mus musculus); assay: Inhibition of DR24 in Dhcr7-deficient mouse Neuro2a cells assessed as increase in desmosterol levels at 100 nM by LC-MS/GC-MS analysis; assay type: cell-based; summary of the method: as §4
N2a = assay: Change in cholesterol level in Dhcr7-deficient mouse Neuro2a cells at 100 nM by LC-MS/GC-MS analysis; assay type: functional, cell-based; summary of the method: as §4
[17] = target: T1, Delta(24)-sterol reductase (Mus musculus); assay: Inhibition of C-24 reductase in Dhcr7-deficient mouse Neuro2a cells assessed as increase in zymosterol levels at 1 uM by LC-MS/GC-MS analysis; assay type: cell-based; summary of the method: as §1
[18] = target: T1, Delta(24)-sterol reductase (Mus musculus); assay: Inhibition of C-24 reductase in Dhcr7-deficient mouse Neuro2a cells assessed as increase in desmosterol levels at 1 uM by LC-MS/GC-MS analysis; assay type: cell-based; summary of the method: as §1

Chain of 3-beta-hydroxysteroid-Delta(8),Delta(7)-isomerase (Homo sapiens) (Q15125 whole entry): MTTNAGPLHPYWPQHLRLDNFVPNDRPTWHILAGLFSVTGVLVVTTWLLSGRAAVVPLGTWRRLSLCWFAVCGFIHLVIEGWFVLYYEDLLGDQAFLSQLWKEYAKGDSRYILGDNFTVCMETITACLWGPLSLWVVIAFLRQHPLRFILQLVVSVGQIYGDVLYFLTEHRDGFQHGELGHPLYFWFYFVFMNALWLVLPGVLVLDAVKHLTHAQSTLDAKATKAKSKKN

Cc1c(-c2ccc(O)cc2)n(Cc2ccc(OCCN3CCCCCC3)cc2)c2ccc(O)cc12 [BAZEDOXIFENE]
Toxic: Activity [4]
active: inhibition [1] | inhibition [2] | inhibition [3] | Activity (decrease in 7-DHC levels) [5] | inhibition [6] | inhibition [7] | inhibition [8] | Decrease in 7-DHC levels (active/inactive call) [9]
inactive: Activity (Fibroblast)

Oc1c(Cl)cc(Cl)c(Cl)c1Cc1c(O)c(Cl)cc(Cl)c1Cl [HEXACHLOROPHENE]
Toxic: Activity [12]
Active: inhibition (INH) [10] | inhibition (INH) [11] | inhibition (INH) [13] | inhibition (INH) [14]

CCC(COC(=O)c1cc(OC)c(OC)c(OC)c1)(c1ccccc1)N(C)C (stereo not given)
inactive: Activity (N2a)
active: inhibition [1] | inhibition [15] | inhibition [16]

Oc1ccc2c(c1)CC[C@H](c1ccccc1)[C@@H]2c1ccc(OCCN2CCCC2)cc1
active: inhibition [17] | inhibition [1] | inhibition [2] | Activity (decrease in 7-DHC levels) [5] | inhibition [18] | Decrease in 7-DHC levels (active/inactive call) [9]
